ChEMBL document CHEMBL3868583, “6-Aryl substituted 4-(4-cyanomethyl) phenylamino quinazolines as a new class of isoform-selective PI3K-alpha inhibitors” (Eur J Med Chem, 2016)
Converted amounts (≈) assume the structure as drawn.

Assays:
[1] = Cytotoxicity against HGF cells assessed as cell growth inhibition after 48 hrs by MTT assay; assay type: toxicity, cell-based; conditions: human
[2] = target: Phosphatidylinositol 4,5-bisphosphate 3-kinase catalytic subunit alpha isoform (Homo sapiens, UniProt P42336); test: Inhibition of PI3Kalpha (unknown origin) using diC8 PIP2 as substrate at 0.5 uM after 80 mins by ADP-glo assay
[3] = Thermodynamic equilibrium solubility of compound in simulated intestinal fluid up to 300 ug after 4 hrs by UV absorbance method; assay type: ADME; conditions: read-out: Therm_solubility
Outline: (§1)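 Methanol stock evaporated in wells to give 1–300 µg solid; 200 µl medium (water, PBS, SGF or SIF) added, shaken 300 rpm 4 h at 25 ± 1 °C, equilibrated overnight, centrifuged; supernatant UV absorbance at λmax; saturation point from concentration–absorbance curve; triplicate.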

[4] = Cytotoxicity against human FR2 cells assessed as cell growth inhibition after 48 hrs by MTT assay; assay type: toxicity, cell-based
Homo sapiens [5] = species: Homo sapiens; test: Selectivity ratio of IC50 for PI3Kgamma (unknown origin) to IC50 for PI3Kalpha (unknown origin)
PC-3 = test: Induction of cell cycle arrest in human PC3 cells assessed as accumulation at subG1 phase after 24 hrs by propidium iodide-staining based FACS analysis; assay type: functional
Outline: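 PC-3 cells exposed 24 h at indicated concentrations, pelleted, fixed overnight in ice-cold 70% ethanol at 4 °C, RNase 0.2 mg/mL at 37 °C 1 h, propidium iodide 10 µg/mL 30 min in dark; 10,000 events acquired (FL2-A vs FL2-W); DNA histograms modelled for apoptotic (sub-G1), G1, S and G2-M fractions.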

CYP1A2 = target: T1, CYP1A2 (Homo sapiens, UniProt P05177); test: Inhibition of human CYP1A2 at 10 uM after 10 mins by fluorescence assay; assay type: ADME
T1 sequence (P05177 whole entry): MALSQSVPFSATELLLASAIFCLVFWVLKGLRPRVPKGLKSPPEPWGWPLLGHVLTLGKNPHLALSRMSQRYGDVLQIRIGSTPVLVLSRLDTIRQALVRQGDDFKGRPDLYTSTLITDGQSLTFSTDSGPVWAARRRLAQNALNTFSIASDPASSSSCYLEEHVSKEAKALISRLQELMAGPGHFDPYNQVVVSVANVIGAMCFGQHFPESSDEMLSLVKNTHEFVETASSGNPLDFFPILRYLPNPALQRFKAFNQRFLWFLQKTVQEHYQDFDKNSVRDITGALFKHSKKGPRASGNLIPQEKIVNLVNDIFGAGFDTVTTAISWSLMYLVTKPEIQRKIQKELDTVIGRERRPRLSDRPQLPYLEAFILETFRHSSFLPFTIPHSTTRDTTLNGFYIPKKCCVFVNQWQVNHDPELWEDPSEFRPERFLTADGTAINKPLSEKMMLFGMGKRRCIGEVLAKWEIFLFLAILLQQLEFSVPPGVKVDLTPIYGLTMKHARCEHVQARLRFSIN

[6] = Efflux ratio of permeability in human Caco2 cells after 90 mins by LC-MS/MS analysis; assay type: ADME, cell-based; conditions: Caco-2
Outline: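 Caco-2 monolayers grown 21 days (TEER >500). Compound in HBSS with 10 mM HEPES dosed to the apical chamber, and in a repeat run to the basolateral chamber. Both chambers sampled at 0 and 90 min at 37 °C. Analysis by LC-MS/MS.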

[7] = Cytotoxicity against human A375 cells assessed as cell growth inhibition after 48 hrs by MTT assay; assay type: functional; conditions: A-375, 48 h
Outline: (§2)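 MTT assay: 3 × 10^3 cells/well seeded, compounds added after 24 h at final […], 48 h exposure. MTT (2.5 mg/mL in PBS) added, formazan dissolved in DMSO, absorbance 570 nm. Viability as % of untreated; three independent experiments, mean ± SD.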

Homo sapiens [8] = species: Homo sapiens; test: Selectivity ratio of IC50 for PI3Kdelta (unknown origin) to IC50 for PI3Kalpha (unknown origin)
[9] = Cytotoxicity against human HL60 cells assessed as cell growth inhibition after 48 hrs by MTT assay; assay type: functional; conditions: HL-60, 48 h; outline: as §2
Homo sapiens [10] = species: Homo sapiens; test: Selectivity ratio of IC50 for PI3Kbeta (unknown origin) to IC50 for PI3Kalpha (unknown origin)
[11] = Thermodynamic equilibrium solubility of compound in simulated gastric fluid up to 300 ug after 4 hrs by UV absorbance method; assay type: ADME; conditions: read-out: Therm_solubility; outline: as §1
[12] = Thermodynamic equilibrium solubility of compound in PBS up to 300 ug after 4 hrs by UV absorbance method; assay type: physicochemical; conditions: read-out: Therm_solubility; outline: as §1
[13] = Thermodynamic equilibrium solubility of compound in water up to 300 ug after 4 hrs by UV absorbance method; assay type: physicochemical; conditions: read-out: Therm_solubility; outline: as §1
[14] = Cytotoxicity against human MCF7 cells assessed as cell growth inhibition after 48 hrs by MTT assay; assay type: functional; conditions: MCF7, 48 h; outline: as §2
[15] = Cytotoxicity against human PANC1 cells assessed as cell growth inhibition after 48 hrs by MTT assay; assay type: functional; conditions: PANC-1, 48 h; outline: as §2
CYP2C19 = CYP2C19 (Homo sapiens, UniProt P33261); test: Inhibition of human CYP2C19 at 10 uM after 10 mins by fluorescence assay; assay type: ADME
[16] = Cytotoxicity against HEK293 cells assessed as cell growth inhibition after 48 hrs by MTT assay; assay type: toxicity, cell-based; conditions: human
CYP2D6 = CYP2D6 (Homo sapiens, UniProt P10635); test: Inhibition of human CYP2D6 at 10 uM after 10 mins by fluorescence assay; assay type: ADME
[17] = Cytotoxicity against human PC3 cells assessed as cell growth inhibition after 48 hrs by MTT assay; assay type: functional; conditions: PC-3, 48 h; outline: as §2
MCF7 = test: Induction of cell cycle arrest in human MCF7 cells assessed as accumulation at subG1 phase after 24 hrs by propidium iodide-staining based FACS analysis; assay type: functional
Outline: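 MCF-7 or PC-3 cells treated at indicated concentrations for 24 h, pelleted, PBS-washed, fixed in ice-cold 70% ethanol overnight at 4 °C. RNase 0.2 mg/mL 1 h at 37 °C, propidium iodide 10 µg/mL 30 min dark. 10,000 events (FL2-A vs FL2-W) by flow cytometry; fractions in apoptosis/sub-G1, G1, S, G2-M.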

CYP3A4 = CYP3A4 (Homo sapiens, UniProt P08684); test: Inhibition of human CYP3A4 at 10 uM after 10 mins by fluorescence assay; assay type: ADME
CYP2C9 = CYP2C9 (Homo sapiens, UniProt P11712); test: Inhibition of human CYP2C9 at 10 uM after 10 mins by fluorescence assay; assay type: ADME
[18] = Downregulation of PI3Kbeta expression in human PC3 cells at 30 uM by Western blot analysis; assay type: functional, cell-based; conditions: PC-3
Outline: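 MCF-7 or PC-3 cells (2 × 10^6) treated with compound, lysed (1 × 10^6 cells) in cold NP-40 buffer with protease inhibitors 30 min on ice, 12,000 g 10 min 4 °C. 50 µg protein per lane on SDS-PAGE, PVDF transfer, 5% milk block, primary antibody 2 h, HRP secondary 1 h, ECL on film; β-actin internal control.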

Mus musculus = test: Toxicity in Swiss mouse implanted with Swiss mouse EAC cells assessed as body weight at 70 mg/kg, ip administered for 1 to 9 days measured on day 5 (reference value: 26.2 g); assay type: organism-based, Ehrlich; conditions: in vivo

CYP2C9, sequence (P11712 whole entry): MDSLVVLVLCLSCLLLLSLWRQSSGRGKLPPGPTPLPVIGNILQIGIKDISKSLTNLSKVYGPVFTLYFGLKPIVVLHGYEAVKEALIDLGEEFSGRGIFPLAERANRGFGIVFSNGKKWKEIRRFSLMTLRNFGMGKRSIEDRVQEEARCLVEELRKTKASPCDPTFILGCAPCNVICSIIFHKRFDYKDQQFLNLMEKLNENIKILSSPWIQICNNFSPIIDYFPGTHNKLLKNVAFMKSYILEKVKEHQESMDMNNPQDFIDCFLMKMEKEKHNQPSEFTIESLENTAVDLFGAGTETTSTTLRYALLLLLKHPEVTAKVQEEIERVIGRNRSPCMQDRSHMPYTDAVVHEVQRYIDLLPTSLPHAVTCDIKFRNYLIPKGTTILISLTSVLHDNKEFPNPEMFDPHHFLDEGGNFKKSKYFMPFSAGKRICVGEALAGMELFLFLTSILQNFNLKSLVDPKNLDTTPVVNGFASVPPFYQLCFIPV
CYP2D6, sequence (P10635 whole entry): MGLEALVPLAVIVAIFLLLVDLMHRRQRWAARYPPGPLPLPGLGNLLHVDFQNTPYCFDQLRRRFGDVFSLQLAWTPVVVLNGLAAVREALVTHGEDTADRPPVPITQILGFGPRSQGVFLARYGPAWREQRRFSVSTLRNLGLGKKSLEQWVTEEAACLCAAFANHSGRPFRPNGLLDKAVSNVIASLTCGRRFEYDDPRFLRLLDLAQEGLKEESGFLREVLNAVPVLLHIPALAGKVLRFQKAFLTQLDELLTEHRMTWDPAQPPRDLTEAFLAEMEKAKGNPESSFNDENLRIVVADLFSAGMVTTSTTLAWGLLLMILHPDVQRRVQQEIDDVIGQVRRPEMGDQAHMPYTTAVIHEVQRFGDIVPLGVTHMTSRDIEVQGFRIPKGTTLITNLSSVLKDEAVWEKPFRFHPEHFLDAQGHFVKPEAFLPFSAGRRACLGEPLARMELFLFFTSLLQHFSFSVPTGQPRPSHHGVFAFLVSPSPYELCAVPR
Phosphatidylinositol 4,5-bisphosphate 3-kinase catalytic subunit alpha isoform, sequence (P42336 whole entry, canonical isoform): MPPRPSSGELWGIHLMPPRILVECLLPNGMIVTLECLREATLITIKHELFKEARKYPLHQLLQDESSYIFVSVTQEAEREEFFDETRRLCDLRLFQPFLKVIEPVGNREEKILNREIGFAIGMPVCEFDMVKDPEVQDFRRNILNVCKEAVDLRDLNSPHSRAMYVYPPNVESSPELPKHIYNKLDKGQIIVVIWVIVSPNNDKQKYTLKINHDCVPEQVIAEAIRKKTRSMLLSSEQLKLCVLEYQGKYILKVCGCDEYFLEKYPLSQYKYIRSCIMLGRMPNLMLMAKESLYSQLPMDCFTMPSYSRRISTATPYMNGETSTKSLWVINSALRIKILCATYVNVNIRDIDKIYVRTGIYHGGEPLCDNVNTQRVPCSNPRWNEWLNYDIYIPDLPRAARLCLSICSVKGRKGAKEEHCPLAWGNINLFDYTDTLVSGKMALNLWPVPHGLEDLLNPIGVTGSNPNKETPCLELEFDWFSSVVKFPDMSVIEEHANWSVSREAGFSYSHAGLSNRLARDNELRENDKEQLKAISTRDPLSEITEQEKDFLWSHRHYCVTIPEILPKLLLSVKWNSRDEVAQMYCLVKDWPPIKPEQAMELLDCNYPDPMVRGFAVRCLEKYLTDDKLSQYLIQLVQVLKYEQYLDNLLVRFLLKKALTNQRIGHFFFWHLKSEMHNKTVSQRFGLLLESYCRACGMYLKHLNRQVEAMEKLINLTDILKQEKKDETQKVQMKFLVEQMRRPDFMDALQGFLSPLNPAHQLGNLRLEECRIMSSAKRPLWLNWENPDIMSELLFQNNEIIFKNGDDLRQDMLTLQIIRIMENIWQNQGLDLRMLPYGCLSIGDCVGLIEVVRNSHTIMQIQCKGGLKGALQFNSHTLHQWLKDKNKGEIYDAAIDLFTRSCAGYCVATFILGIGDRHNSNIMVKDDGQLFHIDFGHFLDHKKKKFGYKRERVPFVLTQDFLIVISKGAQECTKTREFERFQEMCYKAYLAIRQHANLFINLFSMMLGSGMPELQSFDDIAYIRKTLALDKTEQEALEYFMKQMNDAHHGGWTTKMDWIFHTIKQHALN
CYP3A4, sequence (P08684 whole entry): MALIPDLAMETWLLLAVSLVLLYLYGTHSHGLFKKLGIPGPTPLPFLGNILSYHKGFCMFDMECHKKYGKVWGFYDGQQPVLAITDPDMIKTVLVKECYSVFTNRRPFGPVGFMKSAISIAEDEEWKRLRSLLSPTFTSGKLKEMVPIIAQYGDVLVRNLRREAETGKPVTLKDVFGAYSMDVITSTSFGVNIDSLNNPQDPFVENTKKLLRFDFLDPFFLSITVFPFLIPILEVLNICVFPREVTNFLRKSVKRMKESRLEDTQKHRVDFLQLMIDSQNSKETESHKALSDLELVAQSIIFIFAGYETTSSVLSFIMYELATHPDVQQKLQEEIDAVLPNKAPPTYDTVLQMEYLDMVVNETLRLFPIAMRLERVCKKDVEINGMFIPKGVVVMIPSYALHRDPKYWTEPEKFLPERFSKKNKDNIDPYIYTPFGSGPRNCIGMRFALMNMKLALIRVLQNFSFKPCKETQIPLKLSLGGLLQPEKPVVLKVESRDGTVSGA
CYP2C19, sequence (P33261 whole entry): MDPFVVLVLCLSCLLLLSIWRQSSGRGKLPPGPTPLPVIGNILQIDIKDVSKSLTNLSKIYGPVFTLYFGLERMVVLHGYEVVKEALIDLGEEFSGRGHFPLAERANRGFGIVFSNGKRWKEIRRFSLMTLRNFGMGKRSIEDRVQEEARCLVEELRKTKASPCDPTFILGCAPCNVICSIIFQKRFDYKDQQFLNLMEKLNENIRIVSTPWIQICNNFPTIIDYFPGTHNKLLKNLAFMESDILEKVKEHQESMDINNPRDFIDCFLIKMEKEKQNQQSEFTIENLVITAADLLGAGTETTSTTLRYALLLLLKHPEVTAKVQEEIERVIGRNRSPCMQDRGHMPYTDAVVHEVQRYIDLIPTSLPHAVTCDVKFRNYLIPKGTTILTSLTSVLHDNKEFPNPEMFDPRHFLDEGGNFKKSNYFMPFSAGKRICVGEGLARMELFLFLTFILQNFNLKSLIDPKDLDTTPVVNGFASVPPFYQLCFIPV

Row | Structure (SMILES) | GI50 at 48 h [1] [µM] | inhibition [2] [%] | solubility thermodynamic at 4 h [3] [µg/mL] | GI50 at 48 h [4] [µM] | Ratio IC50 (Homo sapiens [5]) | Activity (PC-3) | inhibition at 10 min, 10 µM (CYP1A2) [%] | efflux ratio at 1.5 h [6] | GI50 [7] [µM] | Ratio IC50 (Homo sapiens [8]) | GI50 [9] [µM] | Ratio IC50 (Homo sapiens [10]) | solubility thermodynamic at 4 h [11] [µg/mL] | solubility thermodynamic at 4 h [12] [µg/mL] | solubility thermodynamic at 4 h [13] [µg/mL] | GI50 [14] [µM] | GI50 [15] [µM] | inhibition at 10 min, 10 µM (CYP2C19) [%] | GI50 at 48 h [16] [µM] | inhibition at 10 min, 10 µM (CYP2D6) [%] | other results
1 | N#CCc1ccc(Nc2ncnc3ccc(-c4ccc5[nH]ccc5c4)cc23)cc1 | > 50 | 47.5 | 5 (≈ 13.3 µM) | > 50 | 3.7 | Dose-dependent effect | 30 | 1.3 | 31 | > 49.7 | 18 | > 49.7 | 80 (≈ 213 µM) | 10 (≈ 26.6 µM) | 10 (≈ 26.6 µM) | 7 | 16 | 10 | > 50 | 29 | GI50 [17]: 24 µM; Activity (MCF7): Dose-dependent effect; inhibition at 10 min, 10 µM (CYP3A4): 51%; inhibition at 10 min, 10 µM (CYP2C9): 88%
2 | N#CCc1ccc(Nc2ncnc3ccc(-c4cncc5ccccc45)cc23)cc1 | > 50 | 48.8 | 1 (≈ 2.58 µM) | > 50 | 56 | Dose-dependent effect | 72 | 1.2 | 12 | 5.9 | 10 | > 133 | 800 (≈ 2060 µM) | 1 (≈ 2.58 µM) | 1 (≈ 2.58 µM) | 12 | 9 | 34 | > 50 | -35 | Activity [18]: 42%; Activity (Mus musculus): 23 g; GI50 [17]: 9 µM; Activity (MCF7): Dose-dependent effect; inhibition at 10 min, 10 µM (CYP3A4): 27%; inhibition at 10 min, 10 µM (CYP2C9): 87%
